Reference: ChEMBL document CHEMBL1765011, “Synthesis and c-Met kinase inhibition of 3,5-disubstituted and 3,5,7-trisubstituted quinolines: identification of 3-(4-acetylpiperazin-1-yl)-5-(3-nitrobenzylamino)-7- (trifluoromethyl)quinoline as a novel anticancer agent” (J Med Chem, 2011)
The source made the active and inactive calls. The rule behind the calls is not given here.

Assays:
[1] = target: T1, Hepatocyte growth factor receptor (Homo sapiens, UniProt P08581); assay: Inhibition of purified recombinant c-Met after 60 mins by ELISA
[2] = Clearance in mouse at 10 mg/kg, iv; format: ADME, organism-based; set-up: dose 10 mg/kg, route intravenous; conditions: in vivo
How it was run: (§1)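 Single iv dose of 10 mg/kg to mice, vehicle DMSO/Tween 80/normal saline. Clearance and half-life were derived from plasma concentration-time data. Average of three runs.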

[3] = Volume of distribution at steady state in mouse at 10 mg/kg, iv; format: ADME, organism-based; set-up: dose 10 mg/kg, route intravenous; conditions: in vivo, read-out: Vdss
[4] = Half life in mouse at 10 mg/kg, iv; format: ADME, organism-based; set-up: dose 10 mg/kg, route intravenous; conditions: in vivo; how it was run: as §1
[5] = Cmax in mouse at 20 mg/kg, po; format: ADME, organism-based; set-up: dose 20 mg/kg, route oral; conditions: in vivo
How it was run: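 Oral 20 mg/kg single dose to mice, vehicle DMSO/Tween 80/normal saline. Cmax was read from the plasma concentration-time profile. Average of three runs.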

[6] = Tmax in mouse at 20 mg/kg, po; format: ADME, organism-based; set-up: dose 20 mg/kg, route oral; conditions: in vivo
[7] = target: Macrophage-stimulating protein receptor (Homo sapiens, UniProt Q04912); assay: Inhibition of RON
How it was run: (§2)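 ELISA on plates precoated with 20 μg/mL poly(Glu,Tyr) 4:1. Buffer: 10 μM ATP, 50 mM HEPES pH 7.4, 50 mM MgCl2, 0.5 mM MnCl2, 0.2 mM Na3VO4, 1 mM DTT, compound in 1% DMSO. Purified kinase was added and incubated 60 min at 37 °C. Phosphotyrosine was detected with PY99 then HRP anti-mouse IgG, o-phenylenediamine, A490. IC50 was taken from inhibition curves.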

[8] = target: Vascular endothelial growth factor receptor 1 (Homo sapiens, UniProt P17948); assay: Inhibition of Flt-1; how it was run: as §2
[9] = target: Vascular endothelial growth factor receptor 2 (Homo sapiens, UniProt P35968); assay: Inhibition of KDR; how it was run: as §2
[10] = target: Mast/stem cell growth factor receptor Kit (Homo sapiens, UniProt P10721); assay: Inhibition of c-Kit; how it was run: as §2
[11] = target: Proto-oncogene tyrosine-protein kinase receptor Ret (Homo sapiens, UniProt P07949); assay: Inhibition of RET
[12] = target: T1, Hepatocyte growth factor receptor; assay: Inhibition of c-Met in human MKN45 cells assessed as ERK1/2 phosphorylation at 0.1 to 3 uM after 4 hrs by Western blotting; format: cell-based; conditions: MKN-45
How it was run: (§3)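 Exponentially growing cells were exposed to compound for 4 h at 37 °C and lysed in SDS sample buffer. Lysates were resolved on 10% SDS-PAGE and blotted. Blots were probed for phospho- and total ERK1/2 and AKT, with GAPDH loading control, and detected by ECL.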

[13] = target: T1, Hepatocyte growth factor receptor; assay: Inhibition of c-Met in human H1993 cells assessed as AKT phosphorylation at 0.1 to 3 uM after 4 hrs by Western blotting; format: cell-based; how it was run: as §3
[14] = target: Hepatocyte growth factor receptor (Mus musculus) (UniProt P16056); assay: Inhibition of TPR-c-Met phosphorylation expressed in mouse BAF3 cells assessed as AKT phosphorylation at 0.1 to 3 uM after 4 hrs by Western blotting; format: cell-based; how it was run: as §3
NCI-H1993 = assay: Antiproliferative activity against human NCI-H1993 cells after 72 hrs; conditions: NCI-H1993, 72 h
MCF7 = assay: Antiproliferative activity against human MCF7 cells after 72 hrs; conditions: MCF7, 72 h
NIH3T3 = assay: Antitumor activity against mouse NIH/3T3 cells expressing TPR-Met xenografted in nude mouse assessed as tumor growth inhibition at 100 mg/kg, ip qd for 14 days relative to control; format: functional; conditions: 336 h, route intraperitoneal
How it was run: (§4)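 Tumor cells, (5-10)×10^6, were implanted sc in nude mice and grown to 700-800 mm3. Tumors were cut into 1 mm3 fragments and trocar-transplanted sc. At 100-150 mm3, mice were randomized (n = 6) to vehicle or ip dosing daily. Volumes were measured twice weekly by caliper, TV = length×width²/2. % inhibition used final-day versus day-1 change against vehicle, with Student's t test.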

[15] = Antitumor activity against human U87MG cells xenografted in nude mouse assessed as tumor growth inhibition at 100 mg/kg, ip qd for 14 days relative to control; format: functional, U-87MG ATCC; conditions: U-87 MG, 336 h, route intraperitoneal; how it was run: as §4

T1 sequence (P08581 whole entry): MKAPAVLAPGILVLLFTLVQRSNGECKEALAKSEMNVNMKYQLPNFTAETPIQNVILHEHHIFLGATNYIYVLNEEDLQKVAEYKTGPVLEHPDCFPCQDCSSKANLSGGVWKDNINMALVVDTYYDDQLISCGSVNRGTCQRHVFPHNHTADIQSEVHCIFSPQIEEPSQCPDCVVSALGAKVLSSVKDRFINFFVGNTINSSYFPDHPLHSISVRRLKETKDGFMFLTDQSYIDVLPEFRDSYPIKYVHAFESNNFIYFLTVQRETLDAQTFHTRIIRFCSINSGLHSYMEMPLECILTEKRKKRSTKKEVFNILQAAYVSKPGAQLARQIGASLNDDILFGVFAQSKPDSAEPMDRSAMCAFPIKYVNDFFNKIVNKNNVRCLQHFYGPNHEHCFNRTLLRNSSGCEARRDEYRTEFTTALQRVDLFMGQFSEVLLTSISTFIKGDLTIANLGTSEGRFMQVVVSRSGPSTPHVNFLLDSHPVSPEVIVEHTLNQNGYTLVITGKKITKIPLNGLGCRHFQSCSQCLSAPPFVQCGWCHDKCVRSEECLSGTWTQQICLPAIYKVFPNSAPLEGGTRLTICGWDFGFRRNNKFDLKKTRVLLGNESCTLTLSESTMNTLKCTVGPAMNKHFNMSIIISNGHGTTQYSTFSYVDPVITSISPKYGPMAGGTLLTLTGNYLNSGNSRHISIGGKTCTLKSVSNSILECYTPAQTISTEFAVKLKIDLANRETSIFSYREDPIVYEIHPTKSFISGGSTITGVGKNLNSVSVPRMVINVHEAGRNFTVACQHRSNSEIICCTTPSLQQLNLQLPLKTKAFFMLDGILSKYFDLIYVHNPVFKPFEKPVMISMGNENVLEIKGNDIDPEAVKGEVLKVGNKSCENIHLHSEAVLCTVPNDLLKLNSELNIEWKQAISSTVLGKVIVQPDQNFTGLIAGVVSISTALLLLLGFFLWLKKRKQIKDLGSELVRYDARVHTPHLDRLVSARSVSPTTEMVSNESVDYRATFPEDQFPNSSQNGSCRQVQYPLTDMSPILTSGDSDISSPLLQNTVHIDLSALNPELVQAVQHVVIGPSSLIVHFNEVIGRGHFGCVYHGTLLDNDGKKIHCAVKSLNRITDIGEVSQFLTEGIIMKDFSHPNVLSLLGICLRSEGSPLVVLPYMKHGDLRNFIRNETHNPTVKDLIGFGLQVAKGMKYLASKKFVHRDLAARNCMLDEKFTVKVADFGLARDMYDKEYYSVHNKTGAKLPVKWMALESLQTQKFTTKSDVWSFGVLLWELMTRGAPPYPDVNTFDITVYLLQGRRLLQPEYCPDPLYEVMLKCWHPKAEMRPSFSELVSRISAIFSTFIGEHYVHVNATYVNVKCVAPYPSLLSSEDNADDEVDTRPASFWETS
Chain of Macrophage-stimulating protein receptor (Q04912 25-304 limits assumed): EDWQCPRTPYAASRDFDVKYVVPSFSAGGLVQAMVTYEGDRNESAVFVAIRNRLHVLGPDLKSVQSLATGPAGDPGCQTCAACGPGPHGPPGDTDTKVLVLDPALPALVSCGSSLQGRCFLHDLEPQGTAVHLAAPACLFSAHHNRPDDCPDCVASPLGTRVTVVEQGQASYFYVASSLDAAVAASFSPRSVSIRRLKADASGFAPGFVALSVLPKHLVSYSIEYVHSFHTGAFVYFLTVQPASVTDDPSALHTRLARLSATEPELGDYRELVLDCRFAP
Chain of Macrophage-stimulating protein receptor (Q04912 310-1400 limits assumed): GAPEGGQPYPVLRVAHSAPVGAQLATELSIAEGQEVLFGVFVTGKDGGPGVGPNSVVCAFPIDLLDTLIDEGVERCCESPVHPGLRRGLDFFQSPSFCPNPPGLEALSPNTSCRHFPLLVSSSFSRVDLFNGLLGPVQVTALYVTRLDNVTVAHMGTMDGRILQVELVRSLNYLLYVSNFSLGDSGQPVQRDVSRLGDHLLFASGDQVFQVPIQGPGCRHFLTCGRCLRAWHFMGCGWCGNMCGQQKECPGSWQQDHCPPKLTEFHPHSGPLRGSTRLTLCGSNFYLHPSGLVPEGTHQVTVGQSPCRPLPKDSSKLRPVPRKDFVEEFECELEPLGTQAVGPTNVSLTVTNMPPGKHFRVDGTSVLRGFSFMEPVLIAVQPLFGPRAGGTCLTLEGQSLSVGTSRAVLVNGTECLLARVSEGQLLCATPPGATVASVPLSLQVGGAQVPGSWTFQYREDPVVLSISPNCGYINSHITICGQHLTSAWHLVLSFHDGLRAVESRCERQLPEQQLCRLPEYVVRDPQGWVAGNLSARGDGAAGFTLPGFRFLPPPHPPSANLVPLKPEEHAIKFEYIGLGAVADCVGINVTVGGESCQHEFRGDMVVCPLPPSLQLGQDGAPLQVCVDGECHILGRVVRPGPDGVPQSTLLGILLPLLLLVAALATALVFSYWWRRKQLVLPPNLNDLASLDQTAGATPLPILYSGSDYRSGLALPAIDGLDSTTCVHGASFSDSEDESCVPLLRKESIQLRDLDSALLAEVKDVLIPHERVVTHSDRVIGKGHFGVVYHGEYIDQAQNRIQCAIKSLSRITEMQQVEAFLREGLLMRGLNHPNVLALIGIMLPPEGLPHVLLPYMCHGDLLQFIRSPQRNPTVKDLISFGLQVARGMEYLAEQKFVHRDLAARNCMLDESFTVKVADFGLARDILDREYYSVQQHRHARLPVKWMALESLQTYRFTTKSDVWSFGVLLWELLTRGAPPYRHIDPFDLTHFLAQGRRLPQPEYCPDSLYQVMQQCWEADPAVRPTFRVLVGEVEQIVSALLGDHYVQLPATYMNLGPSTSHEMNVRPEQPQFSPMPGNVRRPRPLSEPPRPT
Chain of Vascular endothelial growth factor receptor 2 (P35968 whole entry): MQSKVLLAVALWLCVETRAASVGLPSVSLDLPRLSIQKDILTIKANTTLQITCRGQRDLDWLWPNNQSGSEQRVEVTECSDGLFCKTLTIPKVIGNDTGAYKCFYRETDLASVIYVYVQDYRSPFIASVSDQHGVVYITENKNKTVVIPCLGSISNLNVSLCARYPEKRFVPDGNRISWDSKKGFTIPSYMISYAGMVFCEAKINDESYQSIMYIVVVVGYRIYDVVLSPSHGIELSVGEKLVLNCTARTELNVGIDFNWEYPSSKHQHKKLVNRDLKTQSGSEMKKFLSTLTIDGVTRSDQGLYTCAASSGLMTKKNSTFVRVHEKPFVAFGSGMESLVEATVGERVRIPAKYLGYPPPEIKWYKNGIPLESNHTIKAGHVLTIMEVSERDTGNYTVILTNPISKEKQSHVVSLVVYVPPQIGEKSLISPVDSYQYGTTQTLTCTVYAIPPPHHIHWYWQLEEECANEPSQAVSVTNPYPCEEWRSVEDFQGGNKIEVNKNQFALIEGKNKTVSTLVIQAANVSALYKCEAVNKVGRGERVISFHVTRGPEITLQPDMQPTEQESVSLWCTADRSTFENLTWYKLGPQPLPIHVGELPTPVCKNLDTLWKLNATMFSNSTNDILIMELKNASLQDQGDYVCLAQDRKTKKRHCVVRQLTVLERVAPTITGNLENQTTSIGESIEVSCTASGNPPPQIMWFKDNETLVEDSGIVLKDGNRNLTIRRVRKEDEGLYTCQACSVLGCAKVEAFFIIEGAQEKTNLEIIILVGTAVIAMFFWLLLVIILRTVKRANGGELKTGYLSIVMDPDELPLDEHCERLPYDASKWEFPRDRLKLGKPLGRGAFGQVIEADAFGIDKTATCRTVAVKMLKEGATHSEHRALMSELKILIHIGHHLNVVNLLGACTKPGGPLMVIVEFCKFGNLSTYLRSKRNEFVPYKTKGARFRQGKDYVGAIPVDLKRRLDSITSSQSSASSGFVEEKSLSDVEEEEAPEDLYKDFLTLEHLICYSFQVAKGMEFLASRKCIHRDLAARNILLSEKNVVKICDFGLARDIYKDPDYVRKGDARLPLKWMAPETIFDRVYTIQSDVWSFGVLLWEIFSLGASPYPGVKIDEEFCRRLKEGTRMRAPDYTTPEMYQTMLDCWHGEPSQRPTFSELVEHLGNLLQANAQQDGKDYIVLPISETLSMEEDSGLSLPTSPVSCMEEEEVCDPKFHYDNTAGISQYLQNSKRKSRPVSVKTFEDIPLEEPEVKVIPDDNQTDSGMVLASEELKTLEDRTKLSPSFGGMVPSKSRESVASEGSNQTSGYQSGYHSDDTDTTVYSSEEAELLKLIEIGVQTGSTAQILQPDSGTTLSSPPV
Chain of Mast/stem cell growth factor receptor Kit (P10721 whole entry): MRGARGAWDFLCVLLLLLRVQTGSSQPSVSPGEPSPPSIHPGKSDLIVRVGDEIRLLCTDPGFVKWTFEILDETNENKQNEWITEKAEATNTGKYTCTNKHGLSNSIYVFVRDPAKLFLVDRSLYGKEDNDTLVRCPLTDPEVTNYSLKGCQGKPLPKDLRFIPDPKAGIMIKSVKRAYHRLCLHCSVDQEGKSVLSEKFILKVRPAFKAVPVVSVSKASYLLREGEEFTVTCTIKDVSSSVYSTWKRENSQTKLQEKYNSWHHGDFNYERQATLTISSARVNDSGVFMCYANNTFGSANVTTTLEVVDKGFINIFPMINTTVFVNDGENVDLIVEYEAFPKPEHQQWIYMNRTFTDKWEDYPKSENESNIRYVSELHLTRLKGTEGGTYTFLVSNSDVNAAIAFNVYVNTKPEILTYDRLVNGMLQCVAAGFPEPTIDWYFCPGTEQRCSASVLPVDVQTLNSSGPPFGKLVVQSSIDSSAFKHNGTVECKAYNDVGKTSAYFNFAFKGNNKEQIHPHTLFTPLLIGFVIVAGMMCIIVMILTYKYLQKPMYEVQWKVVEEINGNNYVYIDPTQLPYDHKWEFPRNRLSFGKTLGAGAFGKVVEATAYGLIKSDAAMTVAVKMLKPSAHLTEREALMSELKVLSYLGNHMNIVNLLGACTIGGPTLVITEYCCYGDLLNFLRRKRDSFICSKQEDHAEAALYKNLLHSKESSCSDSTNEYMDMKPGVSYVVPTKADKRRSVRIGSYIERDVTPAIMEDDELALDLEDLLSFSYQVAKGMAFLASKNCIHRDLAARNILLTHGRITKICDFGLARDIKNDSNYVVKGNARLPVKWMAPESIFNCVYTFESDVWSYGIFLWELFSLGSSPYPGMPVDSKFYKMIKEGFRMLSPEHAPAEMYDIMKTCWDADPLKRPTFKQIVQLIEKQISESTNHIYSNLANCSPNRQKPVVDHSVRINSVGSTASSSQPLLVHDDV

## CC(=O)N1CCN(c2cnc3cc(C(F)(F)F)cc(NCc4cccc([N+](=O)[O-])c4)c3c2)CC1
[1]
  IC50: 0.00095 µM
[2]
  clearance: 59.8 mL/min/kg
[3]
  Vd: 16.7 L/kg
[4]
  half-life: 3.25 h
[5]
  Cmax: 316 ng/mL
[6]
  Tmax: 3 h
[7]
  IC50: > 10 µM
[8]
  IC50: > 10 µM
[9]
  IC50: > 10 µM
[10]
  IC50: > 10 µM
[11]
  IC50: > 10 µM
[12]
  inhibition: Active
[13]
  inhibition: Active
[14]
  inhibition: Active
NCI-H1993
  IC50: 5.3 µM
MCF7
  IC50: 16 µM
NIH3T3
  inhibition in vivo at 100 mg/kg: 68%
[15]
  inhibition in vivo at 100 mg/kg: 69%
